Laboratory results reported in ChEMBL document CHEMBL1148020, “Synthesis and glycogen phosphorylase inhibitor activity of 2,3-dihydrobenzo[1,4]dioxin derivatives” (Bioorg Med Chem, 2007).

What was measured:
Homo sapiens [1] = species: Homo sapiens; assay: Inhibition of glycogen phosphorylase A at 625 uM
[2] = target: T1, Glycogen phosphorylase, liver form (Homo sapiens) (UniProt P06737); assay: Inhibition of liver glycogen phosphorylase B at 625 uM
T1 sequence (whole entry): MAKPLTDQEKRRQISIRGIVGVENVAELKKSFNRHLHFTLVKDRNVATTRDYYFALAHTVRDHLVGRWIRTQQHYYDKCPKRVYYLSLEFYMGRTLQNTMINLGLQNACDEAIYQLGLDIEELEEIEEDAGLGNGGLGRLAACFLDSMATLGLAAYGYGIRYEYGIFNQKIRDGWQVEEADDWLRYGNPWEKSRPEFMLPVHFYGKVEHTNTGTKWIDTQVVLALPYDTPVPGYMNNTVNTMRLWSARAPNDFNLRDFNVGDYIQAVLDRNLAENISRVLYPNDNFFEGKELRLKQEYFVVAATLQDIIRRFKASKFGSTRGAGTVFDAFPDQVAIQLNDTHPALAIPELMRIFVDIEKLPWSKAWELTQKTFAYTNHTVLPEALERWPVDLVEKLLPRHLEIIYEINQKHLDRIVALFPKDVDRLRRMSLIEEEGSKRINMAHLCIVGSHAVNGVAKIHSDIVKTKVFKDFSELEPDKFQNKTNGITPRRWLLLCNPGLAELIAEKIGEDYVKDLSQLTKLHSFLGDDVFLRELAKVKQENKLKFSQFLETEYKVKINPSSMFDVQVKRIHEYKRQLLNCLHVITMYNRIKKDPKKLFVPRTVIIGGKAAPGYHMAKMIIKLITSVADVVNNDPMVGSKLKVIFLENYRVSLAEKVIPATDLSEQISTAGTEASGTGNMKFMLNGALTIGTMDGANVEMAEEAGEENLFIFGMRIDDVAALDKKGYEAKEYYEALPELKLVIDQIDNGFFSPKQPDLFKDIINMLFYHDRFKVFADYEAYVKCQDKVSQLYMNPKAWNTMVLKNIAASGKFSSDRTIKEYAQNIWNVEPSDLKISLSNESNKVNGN

Homo sapiens [3] = species: Homo sapiens; assay: Inhibition of glycogen phosphorylase at 625 uM
[4] = Inhibition of glycogen phosphorylase; parameters: species or system Homo sapiens
How it was run: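 Activity measured in the glycogen-synthesis direction at 30 °C with 1% glycogen, with or without glucose-1-phosphate substrate. Buffer was 50 mM triethanolamine/HCl pH 6.8 with 100 mM KCl, 1 mM dithiothreitol and 1 mM EDTA. Muscle or liver phosphorylase a was run without AMP. Phosphorylase b was run with AMP: 1 mM for muscle, 2 mM for liver. Kinetic analysis followed the authors' earlier protocol.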

inhibition (Homo sapiens [1]) [%] | inhibition [2] [%] | inhibition (Homo sapiens [3]) [%] | IC50 [4] [mM] | SMILES
20 | 20 | 20 | – | O=C1NC(=O)C(Cc2ccc(OCC3COc4ccccc4O3)cc2)S1 (configuration not stated)
– | – | – | 7 | O=C1NC(=O)C(Cc2ccc(OCC3COc4cc5c(cc4O3)OCO5)cc2)S1 (configuration not stated)
20 | 20 | 20 | – | O=C1N=C(O)S/C1=C\c1ccc(OCC2COc3ccccc3O2)cc1 (configuration not stated)
